Source: PMC10668576 (RSC Advances, 2023)
Converted amounts (≈) assume the structure as drawn.

Assays:
Pseudomonas aeruginosa [1] = assay: Disk diffusion inhibition zones; type: cell-based; conditions: 24 h
Method in brief: (§1)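 Test compound was dissolved in DMSO at 1000 μg mL−1 and soaked onto sterile 6 mm filter-paper discs. Discs were placed on Mueller–Hinton agar inoculated with fresh cultures suspended in sterile physiological water, then incubated at 37 °C for 24 h. DMSO discs served as negative control, with azithromycin (30 mg mL−1) as reference. Clear-zone width was read in mm with a transparent ruler.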

Pseudomonas aeruginosa [2] = assay: Minimum inhibitory concentration, serial dilution; type: cell-based
Method in brief: (§2)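 Inoculum was 10^6 cfu mL−1, incubated at 37 °C for 18–24 h. Wells were inspected for presence or absence of growth, and MIC was taken as the lowest concentration preventing growth. Each organism was tested on three separate occasions.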

Staphylococcus aureus [3] = assay: Minimum inhibitory concentration, serial dilution; type: cell-based; conditions: Muller Hinton broth, 37 °C, 18 to 24 h
Method in brief: as §2

Escherichia coli [4] = assay: Disk diffusion inhibition zones; type: cell-based; conditions: 24 h
Method in brief: as §1

Staphylococcus aureus [5] = assay: Disk diffusion inhibition zones; type: cell-based; conditions: 24 h
Method in brief: as §1

Klebsiella pneumoniae [6] = assay: Minimum inhibitory concentration, serial dilution; type: cell-based
Bacillus cereus [7] = assay: Disk diffusion inhibition zones; type: cell-based; conditions: 24 h
Method in brief: as §1

Aeromonas sobria [8] = assay: Minimum inhibitory concentration, serial dilution; type: cell-based
Method in brief: as §2

[9] = test system: Staphylococcus epidermidis; assay: Disk diffusion inhibition zones; type: cell-based; conditions: 24 h
Method in brief: as §1

Klebsiella pneumoniae [10] = assay: Disk diffusion inhibition zones; type: cell-based; conditions: 24 h
Aeromonas sobria [11] = assay: Disk diffusion inhibition zones; type: cell-based; conditions: 24 h
Method in brief: as §1

Bacillus cereus [12] = assay: Minimum inhibitory concentration, serial dilution; type: cell-based
Method in brief: as §2

[13] = test system: Staphylococcus epidermidis; assay: Minimum inhibitory concentration, serial dilution; type: cell-based
Method in brief: as §2

[14] = test system: Stenotrophomonas maltophilia; assay: Disk diffusion inhibition zones; type: cell-based; conditions: 24 h
Method in brief: as §1

Escherichia coli [15] = assay: Minimum inhibitory concentration, serial dilution; type: cell-based
Method in brief: as §2

[16] = test system: Stenotrophomonas maltophilia; assay: Minimum inhibitory concentration, serial dilution; type: cell-based
Method in brief: as §2

burn wounds = assay: Burn healing assay in rats; type: in vivo, albino Wistar female rats; conditions: 1% cream, one application per 24 h on burn wound, n = 3
[17] = Acute parenteral toxicity in rats; type: in vivo; conditions: 0.5 to 50 mg per kg body weight, 14 days observation
Method in brief: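 Single parenteral dose of test compound dissolved in ethanol with gentle heating, given by tuberculin syringe following OECD 425 to female albino Wistar rats (190 ± 20 g), 3 per dose, at 0.5, 1, 10, 30 or 50 mg kg−1. Controls were ethanol-injected and non-injected rats. Rats were observed every 30 min for 6 h, then through 24 h and daily to 14 days. Organs were examined macroscopically and weighed on day 15.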

| MIC (Staphylococcus aureus [3]) [µg/mL] | Structure (SMILES) | zone of inhibition at 1000 µg/mL (Pseudomonas aeruginosa [1]) [mm] | MIC (Pseudomonas aeruginosa [2]) [µg/mL] | MIC (Staphylococcus aureus [3]; Staphylococcus aureus) [µg/mL] | zone of inhibition at 1000 µg/mL (Escherichia coli [4]) [mm] | zone of inhibition at 1000 µg/mL (Staphylococcus aureus [5]) [mm] | MIC (Klebsiella pneumoniae [6]) [µg/mL] | zone of inhibition at 1000 µg/mL (Bacillus cereus [7]) [mm] | MIC (Aeromonas sobria [8]) [µg/mL] | zone of inhibition at 1000 µg/mL [9] [mm] | zone of inhibition at 1000 µg/mL (Klebsiella pneumoniae [10]) [mm] | zone of inhibition at 1000 µg/mL (Aeromonas sobria [11]) [mm] | MIC (Bacillus cereus [12]) [µg/mL] | MIC [13] [µg/mL] | zone of inhibition at 1000 µg/mL [14] [mm] | MIC (Escherichia coli [15]) [µg/mL] | MIC [16] [µg/mL] | Day utilized for recovery (burn wounds) [days] | Mortality [17] | Signs of toxicity [17] |
| --- | --- | --- | --- | --- | --- | --- | --- | --- | --- | --- | --- | --- | --- | --- | --- | --- | --- | --- | --- | --- |
| – | O=C(O)c1cc(N=Nc2nccs2)ccc1O [Compound 3, 2-Hydroxy-5-(thiazol-2-yldiazenyl)benzoic acid] | 10 ± 0.33 | 80 (≈ 321 µM) | 10 (≈ 40.1 µM) | 9 | 12 ± 0.23 | 80 (≈ 321 µM) | 10 ± 0.03 | 20 (≈ 80.2 µM) | 14 ± 0.25 | 11 ± 0.31 | 10 ± 0.31 | 20 (≈ 80.2 µM) | 10 (≈ 40.1 µM) | 8 ± 0.11 | 60 (≈ 241 µM) | 40 (≈ 160 µM) | – | – | – |
| – | O=C(Nc1nccs1)c1cc(N=Nc2nccs2)ccc1O [Compound 3a, 2-Hydroxy-N-(thiazol-2-yl)-5-(thiazol-2-yldiazenyl)benzamide] | 9 | 60 (≈ 181 µM) | 10 (≈ 30.2 µM) | 9 ± 0.33 | 13 ± 0.21 | 200 (≈ 604 µM) | 10 ± 0.23 | 40 (≈ 121 µM) | 18 ± 0.26 | 13 ± 0.22 | 10 ± 0.15 | 100 (≈ 302 µM) | 80 (≈ 241 µM) | 9 ± 0.28 | 80 (≈ 241 µM) | 60 (≈ 181 µM) | 26 | no occurrences of mortality | did not display any noteworthy signs of toxicity |
| – | O=C(Nc1nc2ccccc2s1)c1cc(N=Nc2nccs2)ccc1O [Compound 3b, N-(Benzo[d]thiazol-2-yl)-2-hydroxy-5-(thiazol-2-yldiazenyl)benzamide] | 9 | 40 (≈ 105 µM) | 20 (≈ 52.4 µM) | 9 ± 0.14 | 13 ± 0.58 | 80 (≈ 210 µM) | 10 ± 0.33 | 10 (≈ 26.2 µM) | 14 ± 0.23 | 14 ± 0.28 | 10 ± 0.28 | 80 (≈ 210 µM) | 10 (≈ 26.2 µM) | 10 ± 0.04 | 20 (≈ 52.4 µM) | 20 (≈ 52.4 µM) | 24 | no occurrences of mortality | did not display any noteworthy signs of toxicity |
| – | O=C(Nc1ccc(S(=O)(=O)c2nccs2)cc1)c1cc(N=Nc2nccs2)ccc1O [Compound 3c, 2-Hydroxy-5-(thiazol-2-yldiazenyl)-N-(4-(thiazol-2-ylsulfonyl)phenyl)benzamide] | 9 ± 0.33 | – | 10 (≈ 21.2 µM) | 9 ± 0.16 | 16 ± 0.09 | – | 10 ± 0.13 | 40 (≈ 84.8 µM) | 12 ± 0.43 | 12 ± 0.11 | 10 ± 0.33 | – | 40 (≈ 84.8 µM) | 9 ± 0.21 | 20 (≈ 42.4 µM) | 40 (≈ 84.8 µM) | 27 | no occurrences of mortality | did not display any noteworthy signs of toxicity |
| 20 (≈ 26.7 µM) | CC[C@H]1OC(=O)[C@H](C)[C@@H](O[C@H]2C[C@@](C)(OC)[C@@H](O)[C@H](C)O2)[C@H](C)[C@@H](O[C@@H]2O[C@H](C)C[C@H](N(C)C)[C@H]2O)[C@](C)(O)C[C@@H](C)CN(C)[C@H](C)[C@@H](O)[C@]1(C)O [azithromycin, reference compound] | 7 ± 0.14 | – | 40 (≈ 53.4 µM) | 7 ± 0.32 | 15 ± 0.09 | 60 (≈ 80.1 µM) | 11 ± 0.31 | 20 (≈ 26.7 µM) | 11 ± 0.32 | 20 ± 0.26 | 18 ± 0.41 | 80 (≈ 107 µM) | 80 (≈ 107 µM) | 10 ± 0.02 | 20 (≈ 26.7 µM) | 40 (≈ 53.4 µM) | – | – | – |
